KDM4C inh = inhibitors of human demethylase GASC-1 KDM4C; GST-KDM4C 2-372, H3K9me3 peptide, LANCE TR-FRET; inhibition, % at 12.5 µM; actives 0.15% (n = 96,000); AID 720574;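 active = mean replicate inhibition above about 25%, with at least 55% of replicates also reaching it, limit read from the data, passing the limit was not always enough; inconclusive = only one of those two conditions met; inactive = neither condition met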
Target sequence (Q9H3R0 2-372 limits assumed): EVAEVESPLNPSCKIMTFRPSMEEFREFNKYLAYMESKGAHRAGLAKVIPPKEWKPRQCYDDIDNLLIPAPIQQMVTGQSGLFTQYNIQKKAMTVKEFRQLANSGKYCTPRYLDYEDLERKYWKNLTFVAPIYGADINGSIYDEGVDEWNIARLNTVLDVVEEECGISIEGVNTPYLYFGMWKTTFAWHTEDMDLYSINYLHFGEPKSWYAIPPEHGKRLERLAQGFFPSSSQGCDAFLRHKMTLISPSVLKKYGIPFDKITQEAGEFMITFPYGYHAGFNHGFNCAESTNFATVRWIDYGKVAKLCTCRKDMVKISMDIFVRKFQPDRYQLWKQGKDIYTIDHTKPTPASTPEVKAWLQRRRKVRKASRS
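Material: GST-tagged GASC-1 (JMJD2C) catalytic fragment, aa 2-372 / Quantity: enzyme final amount 10 nM / Medium: HEPES buffer, pH 7.5, plus ascorbate / Doses: one test concentration per compound / Incubation: 30 min reaction, 60 min detection, RT / Measured by: LANCE TR-FRET / Read-out: inhibition from TR-FRET ratio decrease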
IDH1 R132H inh = IDH1 R132H (human) inhibition. O75874. IDH1 R132H reductase, diaphorase/resazurin fluorescence, 60 min. inhibition, % at 10 µM. actives 0.18% (n = 70,000); in the data active = inhibition above about 34%; inconclusive = no clear call, values can overlap the other calls; inactive = below about 11%;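 note: 0% = DMSO and 100% = no enzyme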
Target sequence (O75874 whole entry R132H): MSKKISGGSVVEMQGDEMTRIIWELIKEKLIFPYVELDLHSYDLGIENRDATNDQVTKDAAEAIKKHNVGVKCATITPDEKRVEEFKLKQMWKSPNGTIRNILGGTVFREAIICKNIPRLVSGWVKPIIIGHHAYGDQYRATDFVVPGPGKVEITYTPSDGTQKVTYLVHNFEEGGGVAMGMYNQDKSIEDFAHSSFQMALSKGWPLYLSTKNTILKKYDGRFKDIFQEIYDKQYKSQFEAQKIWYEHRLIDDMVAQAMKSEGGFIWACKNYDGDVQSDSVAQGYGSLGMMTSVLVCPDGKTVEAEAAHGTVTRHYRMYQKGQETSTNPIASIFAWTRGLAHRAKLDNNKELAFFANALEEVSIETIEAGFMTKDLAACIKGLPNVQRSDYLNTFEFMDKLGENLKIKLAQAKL
T cruzi growth-1 = blocks T. cruzi growth in NIH3T3 culture; T. cruzi beta-gal in NIH3T3, GalScreen luminescence, 90 h; actives 5.9% (n = 77,000); inhibition, % at 8.34 µM; AID 624255;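 active = mean inhibition above about 93%, with at least 55% of replicates each passing it, limit read from the data, passing the limit was not always enough; inconclusive = only one of those two conditions holds; inactive = neither condition holds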
T cruzi growth-2 = inhibitors of T. cruzi proliferation; shares compounds with T cruzi growth-1; T. cruzi beta-gal in NIH3T3, GalScreen luminescence, 90 h; inhibition, % at 8.35 µM; actives 72% (n = 5,600); AID 651739;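 active = mean replicate inhibition above about 95% and at least 55% of replicates individually reaching it, limit read from the data; inconclusive = only one of the two criteria is met; inactive = neither criterion is met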
T cruzi growth-3 = Trypanosoma cruzi proliferation inhibition; shares compounds with T cruzi growth-1; actives 21% (n = 5,600); T. cruzi beta-gal in NIH3T3, GalScreen luminescence, 90 h; inhibition, % at 2.09 µM; AID 651740;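 active = mean inhibition above about 95%, with at least 55% of replicates also reaching it, limit read from the data; inconclusive = meets just one of the two conditions; inactive = meets neither condition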;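 note: plate controls were neutral control median for no effect and positive control median for full effect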
NIH3T3 tox = NIH/3T3 (mouse) viability loss. NIH/3T3 viability, CellTiter-Glo ATP luminescence, 90 h. shares compounds with T cruzi growth-1. cytotoxicity (signal decrease), % at 8.35 µM. actives 14% (n = 5,600);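 active = mean signal decrease across replicates above about 35% based on untreated-well scatter, with enough replicates individually passing, limit read from the data; inconclusive = no rule stated though some were filed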;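 note: 0% = median of neutral control wells and 100% = median of positive control wells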
3T3 cytotox 2 = NIH/3T3 (mouse) viability loss | shares compounds with T cruzi growth-1 | NIH/3T3 viability, CellTiter-Glo ATP luminescence, 90 h | inhibition, % at 24.9 µM | actives 56% (n = 5,600) | AID 651744;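 active = mean loss of cell viability signal at or above a set limit, and enough replicates individually reaching it; inconclusive = meets only the mean limit or only the replicate share; inactive = meets neither condition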;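 note: 0% = median of neutral control wells and 100% = median of positive control wells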
Starred values were filed as active, the others as inactive; ? = inconclusive; nt = not tested or not shown. Only a selection was taken, and hits are over-represented in it overall.

SMILES | KDM4C inh | IDH1 R132H inh | T cruzi growth-1 | T cruzi growth-2 | T cruzi growth-3 | NIH3T3 tox | 3T3 cytotox 2
CCCNC(=O)N1[C@@H](C#N)[C@@H](c2ccc(C#Cc3cccc(F)c3)cc2)[C@@H]1CO | 1 | nt | 100* | 103* | 93 | 21 | 50*
CCc1csc(N2[C@H](C#N)[C@H](c3ccc(C#Cc4ccc(F)cc4)cc3)[C@H]2CO)n1 | -4 | nt | 94 | nt | nt | nt | nt
Cc1ccc(NC(=O)C(C)n2nc([N+](=O)[O-])c(Br)c2C)cc1Cl (stereo unspecified) | nt | 0 | nt | nt | nt | nt | nt
Cc1ccc(S(=O)(=O)N(C)C[C@H]2OCCCC[C@H](C)Oc3ccc(NS(=O)(=O)c4cccs4)cc3C(=O)N([C@@H](C)CO)C[C@@H]2C)cc1 | 1 | -2 | 86 | nt | nt | nt | nt
COc1ccc(C#Cc2ccc([C@@H]3[C@@H](CO)N4CCCCN(C(=O)Nc5ccccc5F)C[C@H]34)cc2)cc1 | -2 | nt | 103 | nt | nt | nt | nt
CC(C)=CCc1c(O)cc(O)c2c(=O)cc(-c3ccc(O)cc3)oc12 | nt | 0 | nt | nt | nt | nt | nt
O=C(O)Cc1ccc(NC(=O)c2cccnc2C(=O)O)cc1 | nt | 1 | nt | nt | nt | nt | nt
O=C(C1CCCC1)N1CCCCN2[C@H](CO)[C@H](c3ccc(C#CC4(O)CCCC4)cc3)[C@H]2C1 | nt | nt | 104* | 109* | 89 | 13 | 30*
C[C@H]1CN([C@@H](C)CO)S(=O)(=O)c2ccc(C3=CCCCC3)cc2O[C@@H]1CN(C)C(=O)c1ccc(F)cc1 | 2 | nt | 115* | 110* | 102* | 47* | 96*
C[C@H]1CN([C@@H](C)CO)S(=O)(=O)c2ccc(-c3ccccc3F)cc2O[C@@H]1CN(C)Cc1ccncc1 | 1 | 4 | 116* | 101* | 100* | 40* | 104*
CS(=O)(=O)N1CCCCN2[C@H](C1)[C@H](c1ccc(C3=CCCC3)cc1)[C@@H]2CO | 1 | nt | ? | 60 | 26 | 19 | 9
N#Cc1c(NC(=O)CCCOc2ccc(Cl)cc2Cl)sc2c1CCCC2 | nt | 0 | nt | nt | nt | nt | nt
COC(=O)c1cc(NC(=O)COc2ccc(I)cc2)cc(C(=O)OC)c1 | nt | 0 | nt | nt | nt | nt | nt
C[C@H](CO)N1C[C@H](C)[C@@H](CN(C)C(=O)c2ccccc2F)Oc2ncc(C#Cc3ccncc3)cc2C1=O | -2 | 1 | nt | nt | nt | nt | nt
COc1ccc(OC)c(NC(=O)CSc2nc3ccccc3n2C2CCCCC2)c1 | nt | 0 | nt | nt | nt | nt | nt
C[C@@H]1CCCCO[C@@H](CN(C)S(=O)(=O)c2cccs2)[C@@H](C)CN([C@H](C)CO)C(=O)c2cc(NC(=O)NC3CCCCC3)ccc2O1 | -3 | -1 | 103* | 34 | 2 | 6 | 39*
COc1ccccc1-c1ccc2c(c1)O[C@@H](CN(C)S(=O)(=O)c1ccc(F)cc1)[C@@H](C)CN([C@@H](C)CO)S2(=O)=O | -1 | 0 | 103* | 109* | 90 | 50* | 45*
C[C@H](CO)N1C[C@H](C)[C@@H](CN(C)S(=O)(=O)c2cn(C)cn2)Oc2cc(C#Cc3ccc(F)cc3)ccc2S1(=O)=O | 0 | 0 | 107* | 96* | 80 | 18 | 25*
COc1ccc(S(=O)(=O)N2CCC(C(=O)Nc3ccc(NC(C)=O)cc3)CC2)cc1OC | nt | 0 | nt | nt | nt | nt | nt
COc1cccc(S(=O)(=O)N(C)C[C@@H]2Oc3ncc(C#Cc4ccc(C(F)(F)F)cc4)cc3C(=O)N([C@H](C)CO)C[C@@H]2C)c1 | -1 | nt | 103* | 96* | 113* | 32 | 31*
COC(=O)c1ccc(NC(=O)CSc2nnnn2-c2ccccc2OC)cc1 | nt | 0 | nt | nt | nt | nt | nt
C[C@H](CO)N1C[C@H](C)[C@H](CN(C)C(=O)Nc2ccnc(N3CCOCC3)c2)OCc2ccccc2-c2c(n(C)c3ccccc23)C1=O | -1 | nt | nt | nt | nt | nt | nt
COc1ccccc1NC(=O)CSc1nnc(-c2ccccc2)n1-c1cccc(C)c1 | nt | 0 | nt | nt | nt | nt | nt
CC(C)CC#Cc1ccc2c(c1)O[C@H](CN(C)C(=O)c1cccnc1)[C@@H](C)CN([C@@H](C)CO)S2(=O)=O | 3 | 0 | 76 | nt | nt | nt | nt
O=C(COc1ccc([N+](=O)[O-])cc1)Nc1ccc(-c2nc3ccccc3s2)c(Cl)c1 | nt | 0 | nt | nt | nt | nt | nt
SMILES | KDM4C inh | IDH1 R132H inh | T cruzi growth-1 | T cruzi growth-2 | T cruzi growth-3 | NIH3T3 tox | 3T3 cytotox 2
COc1ccc(C#Cc2ccc3c(c2)O[C@@H](CN(C)C(=O)c2ccccn2)[C@H](C)CN([C@@H](C)CO)S3(=O)=O)cc1 | -9 | -1 | nt | nt | nt | nt | nt
C[C@@H]1CN([C@H](C)CO)S(=O)(=O)c2ccc(-c3ccccc3F)cc2O[C@@H]1CN(C)C | -1 | -4 | 49 | nt | nt | nt | nt
Cc1cc(=O)oc2cc(OC(C)C(=O)Nc3sc4c(c3C(N)=O)CCCC4)ccc12 (stereo unspecified) | nt | 0 | nt | nt | nt | nt | nt
CCc1cnc(N2[C@H](CO)[C@@H](c3ccc(C4=CCCC4)cc3)[C@@H]2C#N)s1 | -3 | nt | 83 | nt | nt | nt | nt
C[C@@H]1CN([C@H](C)CO)S(=O)(=O)c2ccc(-c3cccnc3)cc2O[C@@H]1CN(C)Cc1cccnc1 | -1 | nt | 42 | nt | nt | nt | nt
C[C@H](CO)N1C[C@H](C)[C@@H](CN(C)C(=O)C2CCCCC2)Oc2ncc(C#CCc3ccccc3)cc2C1=O | 1 | 5 | ? | 94 | -19 | 17 | 106*
OC(CSc1nc2ccccc2s1)Cn1c2ccccc2c2ccccc21 (stereo unspecified) | nt | 0 | nt | nt | nt | nt | nt
COc1ccc(S(=O)(=O)N(C)CC(=O)Nc2cccc(Cl)c2C)cc1C | nt | 0 | nt | nt | nt | nt | nt
O=C(C[C@H]1C[C@@H]2c3cc(NC(=O)CC4CC4)ccc3O[C@@H]2[C@@H](CO)O1)NCc1ccc(-c2ccccc2)cc1 | -1 | 0 | 41 | nt | nt | nt | nt
C=C1C2(C)OC(=O)C34OC2C2=C(CO)C5(CCC2(C)C13C(=O)OC4C)C(O)CC(=O)OC5(C)C (stereo unspecified) | nt | 2 | nt | nt | nt | nt | nt
Cc1cc(=O)[nH]c(SCCOc2ccc(Br)cc2Cl)n1 | nt | 1 | nt | nt | nt | nt | nt
COc1cccc(N(CC(=O)Nc2ccc(Br)cc2F)S(C)(=O)=O)c1 | nt | 0 | nt | nt | nt | nt | nt
CCCC#Cc1ccc([C@@H]2[C@H](CO)N3CCCCN(Cc4cccnc4)C[C@@H]23)cc1 | -1 | nt | 103* | 105* | 81 | 29 | 104*
C[C@H](CO)N1C[C@H](C)[C@@H](CN(C)Cc2ccc(C(F)(F)F)cc2)OCCCC[C@H](C)Oc2ccc(NS(=O)(=O)c3cccs3)cc2C1=O | 20 | nt | ? | 99* | 105* | 44* | 106*
C[C@H]1CCCCO[C@H](CN(C)C(=O)Nc2ccc(C(F)(F)F)cc2)[C@@H](C)CN([C@@H](C)CO)C(=O)c2cc(NC(=O)Nc3ccc4c(c3)OCO4)ccc2O1 | -1 | nt | 107* | 102* | 110* | 13 | -3

Source: PubChem BioAssay (Broad Institute)
